In brackets after ≈: the same amount, converted by molar mass.
Legend:
[1] = test system: Mycobacterium tuberculosis; test: Antituberculosis activity against Mycobacterium tuberculosis H37Rv after 24 hrs by Lowenstein-Jensen method; type: functional
Vibrio cholerae = test: Antibacterial activity against 10^8 CFU/mL Vibrio cholerae MTCC 3906 by NCCLS M100-S12(M7) broth microdilution method; type: functional
Summary of the method: (§1)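 Broth microdilution in Mueller Hinton broth. Inoculum was adjusted by turbidity to 10^8 CFU/mL. Compounds came from 2000 µg/mL DMSO stocks. Primary screen used 500, 250 and 200 µg/mL; actives were retested at 100, 62.5, 50 and 25 µg/mL. Tubes were incubated overnight at 37 °C. […] A known-sensitivity organism was run in parallel.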

[2] = test system: Mycobacterium tuberculosis; test: Antituberculosis activity against Mycobacterium tuberculosis H37Rv at 250 ug/mL after 24 hrs by Lowenstein-Jensen method; type: functional
Candida albicans = test: […] activity against 10^8 CFU/mL Candida albicans MTCC 227 by NCCLS M100-S12(M7) broth microdilution method; type: functional
Salmonella typhi = test: Antibacterial activity against 10^8 CFU/mL Salmonella typhi MTCC 98 by NCCLS M100-S12(M7) broth microdilution method; type: functional, Salmonella enterica subsp. enterica serovar Typhi; conditions: Salmonella enterica; summary of the method: as §1
Clostridium tetani = test: Antibacterial activity against 10^8 CFU/mL Clostridium tetani MTCC 449 by NCCLS M100-S12(M7) broth microdilution method; type: functional; summary of the method: as §1
Bacillus subtilis = test: Antibacterial activity against 10^8 CFU/mL Bacillus subtilis MTCC 441 by NCCLS M100-S12(M7) broth microdilution method; type: functional; summary of the method: as §1
Aspergillus fumigatus = test: […] activity against 10^8 CFU/mL Aspergillus fumigatus MTCC 3008 by NCCLS M100-S12(M7) broth microdilution method; type: functional
Streptococcus pneumoniae = test: Antibacterial activity against 10^8 CFU/mL Streptococcus pneumoniae MTCC 1936 by NCCLS M100-S12(M7) broth microdilution method; type: functional; summary of the method: as §1
Escherichia coli = test: Antibacterial activity against 10^8 CFU/mL Escherichia coli MTCC 443 by NCCLS M100-S12(M7) broth microdilution method; type: functional; summary of the method: as §1

Compound	MIC [1]	MIC99 (Vibrio cholerae)	inhibition at 250 µg/mL [2]	MIC99 (Candida albicans)	MIC99 (Salmonella typhi)	MIC99 (Clostridium tetani)	MIC99 (Bacillus subtilis)	MIC99 (Aspergillus fumigatus)	MIC99 (Streptococcus pneumoniae)	MIC99 (Escherichia coli)
NNC(=O)c1ccncc1 [ISONIAZID]	0.2 µg/mL (≈ 1.46 µM)									
Cc1ccc2nc(Oc3ccc(Cl)cc3)c(C=O)cc2c1	310 µg/mL (≈ 1040 µM)	500 µg/mL (≈ 1680 µM)	93%	500 µg/mL (≈ 1680 µM)	100 µg/mL (≈ 336 µM)	500 µg/mL (≈ 1680 µM)	500 µg/mL (≈ 1680 µM)	1000 µg/mL (≈ 3360 µM)	250 µg/mL (≈ 840 µM)	250 µg/mL (≈ 840 µM)
COC1=CC(=O)C[C@@H](C)[C@]12Oc1c(Cl)c(OC)cc(OC)c1C2=O [GRISEOFULVIN]				500 µg/mL (≈ 1420 µM)				100 µg/mL (≈ 283 µM)		
COc1ccc2nc(Oc3ccc(C)cc3)c(C=O)cc2c1		500 µg/mL (≈ 1700 µM)	23%	250 µg/mL (≈ 852 µM)	250 µg/mL (≈ 852 µM)	500 µg/mL (≈ 1700 µM)	250 µg/mL (≈ 852 µM)	1000 µg/mL (≈ 3410 µM)	500 µg/mL (≈ 1700 µM)	250 µg/mL (≈ 852 µM)
COc1ccc2nc(Oc3ccccc3)c(C=O)cc2c1		200 µg/mL (≈ 716 µM)	42%	1000 µg/mL (≈ 3580 µM)	100 µg/mL (≈ 358 µM)	250 µg/mL (≈ 895 µM)	100 µg/mL (≈ 358 µM)	> 1000 µg/mL	200 µg/mL (≈ 716 µM)	62.5 µg/mL (≈ 224 µM)
COc1ccc2nc(Oc3ccc(Cl)cc3)c(C=O)cc2c1		200 µg/mL (≈ 637 µM)	54%	500 µg/mL (≈ 1590 µM)	200 µg/mL (≈ 637 µM)	200 µg/mL (≈ 637 µM)	200 µg/mL (≈ 637 µM)	1000 µg/mL (≈ 3190 µM)	250 µg/mL (≈ 797 µM)	200 µg/mL (≈ 637 µM)
Cc1ccc(Oc2nc3ccc(C)cc3cc2C=O)cc1		200 µg/mL (≈ 721 µM)	84%	500 µg/mL (≈ 1800 µM)	100 µg/mL (≈ 361 µM)	200 µg/mL (≈ 721 µM)	250 µg/mL (≈ 901 µM)	1000 µg/mL (≈ 3610 µM)	200 µg/mL (≈ 721 µM)	50 µg/mL (≈ 180 µM)
O=Cc1cc2ccccc2nc1Oc1ccccc1	260 µg/mL (≈ 1040 µM)	500 µg/mL (≈ 2010 µM)	95%	> 1000 µg/mL	500 µg/mL (≈ 2010 µM)	500 µg/mL (≈ 2010 µM)	1000 µg/mL (≈ 4010 µM)	> 1000 µg/mL	500 µg/mL (≈ 2010 µM)	500 µg/mL (≈ 2010 µM)
O=Cc1cc2ccccc2nc1Oc1ccc(Cl)cc1		500 µg/mL (≈ 1760 µM)	64%	250 µg/mL (≈ 881 µM)	200 µg/mL (≈ 705 µM)	500 µg/mL (≈ 1760 µM)	200 µg/mL (≈ 705 µM)	> 1000 µg/mL	62.5 µg/mL (≈ 220 µM)	100 µg/mL (≈ 352 µM)
CC1(C)S[C@@H]2[C@H](NC(=O)[C@H](N)c3ccccc3)C(=O)N2[C@H]1C(=O)O [AMPICILLIN]		100 µg/mL (≈ 286 µM)			100 µg/mL (≈ 286 µM)	250 µg/mL (≈ 715 µM)	250 µg/mL (≈ 715 µM)		100 µg/mL (≈ 286 µM)	100 µg/mL (≈ 286 µM)
Cc1ccc2nc(Oc3ccccc3)c(C=O)cc2c1		250 µg/mL (≈ 950 µM)	62%	250 µg/mL (≈ 950 µM)	200 µg/mL (≈ 760 µM)	200 µg/mL (≈ 760 µM)	250 µg/mL (≈ 950 µM)	500 µg/mL (≈ 1900 µM)	500 µg/mL (≈ 1900 µM)	200 µg/mL (≈ 760 µM)
Cc1ccc(Oc2nc3ccccc3cc2C=O)cc1		250 µg/mL (≈ 950 µM)	74%	500 µg/mL (≈ 1900 µM)	100 µg/mL (≈ 380 µM)	250 µg/mL (≈ 950 µM)	500 µg/mL (≈ 1900 µM)	500 µg/mL (≈ 1900 µM)	250 µg/mL (≈ 950 µM)	100 µg/mL (≈ 380 µM)
NYSTATIN				100 µg/mL				100 µg/mL		

Source: ChEMBL document CHEMBL1817665, “Synthesis and identification of β-aryloxyquinolines and their pyrano[3,2-c]chromene derivatives as a new class of antimicrobial and antituberculosis agents” (2011)
